Source: ChEMBL document CHEMBL1155551, “First synthesis and antiprotozoal activities of divinyl sulfone-modified carbohydrates” (Bioorg Med Chem Lett, 2010)

Assays:
Entamoeba histolytica = experiment: Antiprotozoal activity against Entamoeba histolytica after 24 hrs by trypan blue assay; format: functional, organism-based
Outline: (§1)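 Trophozoites kept in TYIS-33 medium, E. histolytica at 37 °C and E. invadens at 25 °C. About 5 × 10⁵ cells/mL exposed to compounds (10 mM stocks in DMSO) for 24 h, with DMSO as negative and metronidazole as positive control. Cells washed in PBS; live cells counted by hemocytometer with trypan blue. IC50 fitted from at least three experiments, each in triplicate.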

Entamoeba invadens = experiment: Antiprotozoal activity against Entamoeba invadens after 24 hrs by trypan blue assay; format: functional, organism-based; outline: as §1
MCF7 = experiment: Cytotoxicity against human MCF7 after 36 hrs by MTT assay; format: cell-based; conditions: mcf7, 48 h, in the assay text read “48 hrs” for “36 hrs”
Outline: (§2)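 MCF7 or AH927 cells seeded at 2 × 10³ per well under 5% CO2, 37 °C. After 36 h, compound added at concentrations ranging from 0 to 100, with untreated wells as control. Viability read by MTT after 48 h of treatment.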

[1] = Cytotoxicity against cat AH927 after 36 hrs by MTT assay; conditions: Felis catus, 48 h, in the assay text read “48 hrs” for “36 hrs”; outline: as §2

SMILES | IC50 (Entamoeba histolytica) [µM] | IC50 (Entamoeba invadens) [µM] | Activity (MCF7) | Activity [1]
C=CS(=O)(=O)C1=C[C@@H](OC)O[C@@H]1COC(c1ccccc1)(c1ccccc1)c1ccccc1 | 37.9 | 25 |  | 
C=CS(=O)(=O)C1=C[C@H](OC)O[C@@H]1COCc1ccccc1 | 19.5 | 9.3 | Non-toxic | Non-toxic
C=CS(=O)(=O)C1=C[C@@H](OC)O[C@@H]1COCc1ccccc1 | 24.4 | 30.1 |  | 
C=CS(=O)(=O)C1=C[C@H](OC)O[C@@H]1COC(c1ccccc1)(c1ccccc1)c1ccccc1 | 32.9 | 17 |  | 
Cc1ncc([N+](=O)[O-])n1CCO [METRONIDAZOLE] | 2.5 | 3 |  | 
